Results from ChEMBL document CHEMBL1156226, “Synthesis and structure-activity relationship studies of peptidomimetic PKB/Akt inhibitors: the significance of backbone interactions” (Bioorg Med Chem, 2010).
Peptide text beside a SMILES is read from it.

Key:
[1] = target: T1, RAC-alpha serine/threonine-protein kinase (Homo sapiens, UniProt P31749); experiment: Inhibition of PKB at 5 uM by radioactive kinase assay relative to control
In short: (§1)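 PKB/Akt enzyme HisAPHPKBEEEFlag, partly purified in one step on Ni-NTA agarose. The radioactive kinase reaction contains 50 mM Hepes pH 7.4, 0.1 mM EGTA, 0.1% 2-mercaptoethanol, 10 mM magnesium acetate, 3 uM RPRTSSF peptide substrate, 10 uM [γ32P]ATP and 0.005 units enzyme. Inhibition is given as percent reduction of activity against a no-inhibitor control. IC50 values, with 95% confidence ranges, come from curve fitting.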

[2] = target: T1, RAC-alpha serine/threonine-protein kinase; experiment: Inhibition of PKB at 50 uM by radioactive kinase assay relative to control; in short: as §1
[3] = target: T1, RAC-alpha serine/threonine-protein kinase; experiment: Inhibition of PKB at 20 uM by radioactive kinase assay relative to control; in short: as §1
[4] = Stability in presence of trypsin and chymotrypsin assessed as peptide degradation at 1 mM after 30 mins by HPLC; assay type: ADME; details: read-out: Activity
In short: (§2)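 Peptide at 1 mM in 200 mM NH4HCO3, pH 8, is mixed with porcine pancreatic trypsin plus chymotrypsin (2.5 mg/ml solution) and incubated at 37 °C. Samples are taken every 30 min and quenched with 2% TFA/30% acetonitrile in water. Degradation is followed by HPLC and MALDI-TOF MS.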

[5] = target: T1, RAC-alpha serine/threonine-protein kinase; experiment: Inhibition of PKB at 100 uM by radioactive kinase assay relative to control; in short: as §1
[6] = target: T1, RAC-alpha serine/threonine-protein kinase; experiment: Inhibition of PKB by radioactive kinase assay; in short: as §1
[7] = Stability in presence of trypsin and chymotrypsin assessed as peptide degradation at 1 mM after 2 hrs by HPLC; assay type: ADME; details: isolated protein, 1000 µM; in short: as §2
[8] = Stability in presence of trypsin and chymotrypsin assessed as peptide degradation at 1 mM within 30 mins by HPLC; assay type: ADME; details: isolated protein, 0.5 h, 1000 µM; in short: as §2
[9] = Stability in presence of trypsin and chymotrypsin assessed as peptide degradation at 1 mM within 90 mins by HPLC; assay type: ADME; details: isolated protein, 1.5 h, 1000 µM; in short: as §2

T1 sequence (P31749 whole entry): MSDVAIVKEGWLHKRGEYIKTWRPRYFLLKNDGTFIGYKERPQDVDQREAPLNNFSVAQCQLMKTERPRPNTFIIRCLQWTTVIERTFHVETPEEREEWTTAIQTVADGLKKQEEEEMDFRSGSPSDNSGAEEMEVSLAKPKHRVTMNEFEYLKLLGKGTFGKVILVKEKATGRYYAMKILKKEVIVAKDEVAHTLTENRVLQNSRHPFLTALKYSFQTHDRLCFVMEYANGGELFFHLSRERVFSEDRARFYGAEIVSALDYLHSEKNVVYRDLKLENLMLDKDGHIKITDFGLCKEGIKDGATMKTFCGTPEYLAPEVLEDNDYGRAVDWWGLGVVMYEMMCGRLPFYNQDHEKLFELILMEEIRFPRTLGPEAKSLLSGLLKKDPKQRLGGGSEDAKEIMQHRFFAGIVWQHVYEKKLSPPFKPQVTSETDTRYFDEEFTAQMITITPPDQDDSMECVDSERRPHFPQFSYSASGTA

inhibition [1] | inhibition [2] | inhibition [3] | metabolised at 0.5 h, 1000 µM [4] | inhibition [5] | IC50 [6] | Stability [7] | Stability [8] | Stability [9] | SMILES
95% | 95% | – | – | – | – | – | – | – | CCC[C@H](NC(=O)[C@H](CCCNC(=N)N)NC(=O)[C@@H]1CCCN1C(=O)[C@@H](N)CCCNC(=N)N)C(=O)N[C@@H](Cc1ccc(O)cc1)C(=O)N[C@H](CS)C(=O)N[C@@H](CCC(C)C)C(N)=O
87% | 99% | 96% | 40% | 99% | 940 nM | Unstable | – | – | CCC[C@H](NC(=O)[C@H](CCCNC(=N)N)NC(=O)[C@@H]1CCCN1C(=O)[C@@H](N)CCCNC(=N)N)C(=O)N[C@@H](Cc1ccc(O)cc1)C(=O)N[C@@H](CN)C(=O)N[C@@H](CCC(C)C)C(N)=O (HELM PEPTIDE1{R.P.R.[Nva].Y.[NC[C@H](N[*:1])C(=O)[*:2]].[CC(C)CC[C@H](N[*:1])C(=O)[*:2]].[am]}$$$$V2.0)
77% | – | – | – | 95% | 2030 nM | – | Unstable | Unstable | CCC[C@H](NC(=O)[C@H](CCCNC(=N)N)NC(=O)[C@H](C)N(C)C(=O)[C@@H](N)CCCNC(=N)N)C(=O)N[C@@H](Cc1ccc(O)cc1)C(=O)N[C@@H](CN)C(=O)N[C@@H](CCC(C)C)C(N)=O (HELM PEPTIDE1{R.[meA].R.[Nva].Y.[NC[C@H](N[*:1])C(=O)[*:2]].[CC(C)CC[C@H](N[*:1])C(=O)[*:2]].[am]}$$$$V2.0)
85% | – | – | – | 97% | 920 nM | – | – | – | CCC[C@H](NC(=O)[C@H](CCCNC(=N)N)NC(=O)[C@@H]1CCCN1C(=O)[C@H](CCCNC(=N)N)NC)C(=O)N[C@@H](Cc1ccc(O)cc1)C(=O)N[C@@H](CN)C(=O)N[C@@H](CCC(C)C)C(N)=O (HELM PEPTIDE1{[meR].P.R.[Nva].Y.[NC[C@H](N[*:1])C(=O)[*:2]].[CC(C)CC[C@H](N[*:1])C(=O)[*:2]].[am]}$$$$V2.0)
